The nature of data set [1]: Cytotoxicity against human HPDE cells assessed as reduction in cell viability in presence of Cu2+ incubated for 72 hrs by cell titer-glo luminescent cell viability assay. It is filed as cell-based. In a few lines: (§1)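 Cells were grown in DMEM or RPMI with 10% FBS, without antibiotics, at 37 °C, 20% O2, 5% CO2. Adherent lines were seeded at 500 cells/well. Serially diluted compound was given with 20 μM Cu(II) (CuCl2) for 72 h; leukemia models received pre-formed 1:1 copper complex. ATP was read by CellTiter-Glo luminescence. IC50 is relative to DMSO-treated cells.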

The subject of data set [2] is MIA PaCa-2. The data set is described as follows: Cytotoxicity against human MIA PaCa2 cells assessed as reduction in cell viability 72 hrs by cell titer-glo luminescent cell viability assay. It is filed as functional. Summed up: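 MIAPACA2 cells in conventional medium without copper supplement got serially diluted compound for 72 h. ATP content was read by CellTiter-Glo, and IC90 (90% proliferation inhibition vs DMSO control) was calculated.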
In general terms: Cellular ATP, detected with luciferase, serves as a proxy for viable cell number.

Data set [3] has as its system MIA PaCa-2. The data set can be described thus: Cytotoxicity against human MIA PaCa2 cells assessed as reduction in cell viability at 25 nM in presence of Zn2+ incubated for 72 hrs by cell titer-glo luminescent cell viability assay. It is filed as functional, cell-based. Summed up: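 MIAPACA2 cells were exposed to compound for 72 h with 20 μM Fe(II) or Zn(II) supplement. Proliferation was read by CellTiter-Glo ATP luminescence.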

For another data set, the system named is HPAF-II. The data set is described as follows: Cytotoxicity against human HPAF-II cells assessed as reduction in cell viability in presence of Cu2+ incubated for 72 hrs by cell titer-glo luminescent cell viability assay. The class given is functional, cell-based. Summed up:
as §1

In another data set the test system is PANC-03-27. The data set is described as follows: Cytotoxicity against human PANC-03-27 cells assessed as reduction in cell viability in presence of Cu2+ incubated for 72 hrs by cell titer-glo luminescent cell viability assay. The class given is functional, cell-based. The following applies: PANC-03-27, 72 h. In a few lines:
as §1

The next data set has as its system YAPC. The data set is described as follows: Cytotoxicity against human YAPC cells assessed as reduction in cell viability in presence of Cu2+ incubated for 72 hrs by cell titer-glo luminescent cell viability assay. The class given is functional, cell-based. Summed up: as §1
In data set [4] the test system is MIA PaCa-2. The data set is described as follows: Induction of apoptosis in human MIA PaCa-2 cells assessed as reduction in viable cells at 25 nM in presence of Cu2+ and ATRi incubated for 72 hrs by annexin V and propidium iodide staining based flow cytometry analysis relative to control. It is filed as functional. In a few lines:
(§2)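 Cells given 25 nM compound with or without 20 μM Cu(II) and/or the ATR inhibitor VE-822 at 250 nM for 72 h. Stained with annexin V-FITC and propidium iodide, then analysed on a five-laser flow cytometer to score viable, early apoptotic, late apoptotic and necrotic fractions against vehicle.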
(A flow cytometer gives signals particle by particle.)

Data set [5] relates to MIA PaCa-2. The data set is described as follows: Induction of apoptosis in human MIA PaCa-2 cells assessed as increase in late apoptotic cells at 25 nM in presence of Cu2+ and ATRi incubated for 72 hrs by annexin V and propidium iodide staining based flow cytometry analysis relative to control. It is filed as functional. In a few lines:
as §2

For data set [6], the system named is MIA PaCa-2. The data set can be described thus: Induction of apoptosis in human MIA PaCa-2 cells assessed as decrease in viable cells at 25 nM incubated for 72 hrs by annexin V and propidium iodide staining based flow cytometry analysis relative to control. The class given is functional. In a few lines: as §2
Data set [7] concerns MIA PaCa-2. The data set can be described thus: Induction of apoptosis in human MIA PaCa-2 cells assessed as increase in late apoptotic cells at 25 nM incubated for 72 hrs by annexin V and propidium iodide staining based flow cytometry analysis relative to control. The class given is functional. Summed up:
as §2

Data set [8] deals with MIA PaCa-2. The data set is described as follows: Induction of apoptosis in human MIA PaCa-2 cells assessed as increase in necrotic cells at 25 nM incubated for 72 hrs by annexin V and propidium iodide staining based flow cytometry analysis relative to control. It is filed as functional. Summed up:
as §2

Data set [9] deals with MIA PaCa-2. The data set can be described thus: Induction of apoptosis in human MIA PaCa-2 cells assessed as decrease in viable cells at 25 nM in presence of ATRi incubated for 72 hrs by annexin V and propidium iodide staining based flow cytometry analysis relative to control. It is filed as functional. In a few lines:
as §2

For data set [10], the system named is MIA PaCa-2. The data set is described as follows: Induction of DNA damage in human MIA PaCa-2 cells assessed as increase in CHEK1 phosphorylation at 10 nM in presence of Cu2+ incubated for 48 hrs by immunoblot assay. The class given is functional, cell-based. Summed up:
(§3)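 Treated with 10 nM compound plus 20 μM Cu(II). Lysed in RIPA buffer with protease and phosphatase inhibitors, then sonicated and centrifuged at 20 000g, 4 °C. Protein measured by micro BCA, and equal amounts run on bis-tris gels. Primary antibodies in 5% BSA/TBST; HRP-linked anti-rabbit or anti-mouse secondaries at 1:2500. Chemiluminescent detection on film; representative blot.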

The subject of data set [11] is MIA PaCa-2. The data set can be described thus: Induction of DNA damage in human MIA PaCa-2 cells assessed as increase in CHEK2 phosphorylation at 10 nM in presence of Cu2+ incubated for 48 hrs by immunoblot assay. It is filed as functional, cell-based. In a few lines:
as §3
A general note: Immunoblotting shows a protein as a band on a membrane.

The subject of data set [12] is MIA PaCa-2. The data set can be described thus: Induction of DNA damage in human MIA PaCa-2 cells assessed as decrease in UTP level at 25 nM in presence of Cu2+ incubated for 48 hrs by LC-MS/MS analysis. The class given is functional, cell-based. In a few lines: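 Cells in DMEM or RPMI with 10% FBS, 37 °C, 5% CO2. Treated with 25 nM compound plus 20 μM Cu(II) for 48 h. Nucleotide pools quantified by LC-MS/MS with multiple reaction monitoring. Cells were in glucose-free DMEM with 10% dialyzed FBS and 11 mM [U-13C6]glucose for 48 h, and glucose-labeled pools were compared. Mean ± SD, n = 3, two-way ANOVA with Bonferroni correction.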

The source made the active and inactive calls. The rule behind the calls is not given here.

The term IC90 denotes the point of the concentration-response curve where the effect stands at 90%. What is called IC50 is the concentration needed to halve the response being measured.

In the case of `CN(C)C(=S)NN=Cc1nccc2cc(F)ccc12`, the Activity entry is “Non-Toxic” in data set [1]; 27.8% in the data set with MIA PaCa-2 [4]; 42.7% with MIA PaCa-2 [5]; 94.9% in the data set on MIA PaCa-2 [6]; 0.79% in the data set on MIA PaCa-2 [7]; 2.49% with MIA PaCa-2 [8]. The Activity in the data set on MIA PaCa-2 [9] was 64.7%. In addition, the IC90 in the data set with MIA PaCa-2 [2] is 111 nM. The result in the data set with MIA PaCa-2 [3] and with MIA PaCa-2 [12] was inactive. Besides, the IC50 with HPAF-II, in the data set with PANC-03-27 and with YAPC was 1 nM each time. Further, the outcome with MIA PaCa-2 [10] and in the data set on MIA PaCa-2 [11] was Active.

For the origin of these results see ChEMBL document CHEMBL4699407, “Isoquinoline thiosemicarbazone displays potent anticancer activity with in vivo efficacy against aggressive leukemias” (RSC Med Chem, 2020).
